Only some compounds are listed: those with a hit (about 1.4% of all), similar ones and a draw of the others.
PG9 binder = PG9 antibody binding by small molecule; inhibition, % at 6.7 µM; TR-FRET gp120-PG9 antibody binding; 0.43% of 360,000 active; in the data active = inhibition above about 8.5%
Rev-erbA mod = modulators of human Rev-erb alpha DNA binding; Rev-erbα–FITC-DNA binding, fluorescence polarization, 90 min; activity, % at 10 µM; 0.79% of 370,000 active;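 active = activity above about 14%, limit read from the data; passing the limit was not always enough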;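 note: 0% = DMSO wells with 35 nM protein and 100% = DMSO wells with 750 nM protein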
Target sequence (P20393 whole entry, looked up): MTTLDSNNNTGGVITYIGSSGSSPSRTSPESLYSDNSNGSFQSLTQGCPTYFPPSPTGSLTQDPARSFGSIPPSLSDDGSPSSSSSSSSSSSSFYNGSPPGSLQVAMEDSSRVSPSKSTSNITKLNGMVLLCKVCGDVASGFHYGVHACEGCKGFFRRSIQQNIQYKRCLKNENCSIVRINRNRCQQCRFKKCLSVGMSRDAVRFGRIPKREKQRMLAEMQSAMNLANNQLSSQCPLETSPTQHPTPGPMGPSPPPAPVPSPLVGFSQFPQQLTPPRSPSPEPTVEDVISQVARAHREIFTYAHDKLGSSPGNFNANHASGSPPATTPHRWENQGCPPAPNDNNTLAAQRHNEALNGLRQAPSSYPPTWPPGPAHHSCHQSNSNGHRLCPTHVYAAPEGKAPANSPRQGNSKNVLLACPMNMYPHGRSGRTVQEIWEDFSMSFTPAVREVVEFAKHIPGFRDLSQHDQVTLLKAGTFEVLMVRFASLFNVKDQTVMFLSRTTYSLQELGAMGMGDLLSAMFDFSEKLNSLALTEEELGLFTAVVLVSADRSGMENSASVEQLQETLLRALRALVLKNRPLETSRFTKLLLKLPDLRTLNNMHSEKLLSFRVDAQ
NR2E3 ag-1 = NR2E3 (human) agonism; Q9Y5X4; GST-NR2E3/biotin-RetCOR TR-FRET, 1536-well; inhibition of corepressor binding, % at 4.78 µM; 0.12% of 320,000 active; AID 2300;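 active = percent inhibition above the cutoff of mean plus 3 SD of all tested compounds, set per screening campaign, cut at about 20% in these data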;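 note: 0% = DMSO wells and 100% = biotin wells as full block of FRET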
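System: GST-tagged NR2E3 plus biotinylated RetCOR corepressor; Buffer or medium: pH 7.5 Tris-based buffer; Probe or stimulus: RetCOR corepressor, biotinylated, 7 nM; Doses: compound at 4.8 µM, single dose; Schedule: 5 h incubation at 4 °C; Technique: time-resolved FRET; Evaluation: percent inhibition of TR-FRET ratio; Replication: one well per compound, singlicate testing.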
NR2E3 ag-2 = agonists of human NR2E3 nuclear receptor; Q9Y5X4; 0.35% of 360,000 active; inhibition of corepressor binding, % at 3.98 µM; CHO-S Gal4-NCOR/VP16-NR2E3 two-hybrid, luciferase; AID 602229;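 active = inhibition above the mean of all tested compounds plus 3 SD, cut at about 70% in these data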;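 note: 0% = DMSO with NR2E3 transfected cells and 100% = cells lacking NR2E3 construct; higher means lower luciferase signal from less NR2E3 corepressor binding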
NR1D1 mod conf = confirmation of modulators of human Rev-erb alpha DNA binding. shares compounds with Rev-erbA mod. Rev-erb alpha FITC-DNA binding, fluorescence polarization, 90 min. activation, % at 25 µM. 61% of 3,000 active. AID 1259319;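 active = activation at or above a set limit, or at least 3 SD above the negative control mean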;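 note: 0% = 35 nM protein with DMSO and 100% = 750 nM protein high control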
RORg DNA counter = RORgamma DNA-binding activity, dose-response counter-screen. shares compounds with Rev-erbA mod. purified RORgamma protein-FITC-DNA binding, fluorescence polarization. IC50, µM. 8% of 910 active. AID 1259320;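 active = Compounds whose fitted half-maximal concentration for disrupting protein-DNA binding is below 10 micromolar; the record names Rev-erb in its text, so the target is in doubt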
An asterisk follows results filed as active.

How did Cc1ccc(C(=O)Nc2ccc(CC(=O)O)cc2)o1 do in these assays?
PG9 binder: 1.5; Rev-erbA mod: -3.0; NR2E3 ag-1: -2.0; NR2E3 ag-2: -9.9

What do the screens show for `CCn1c(SCC(=O)Nc2cc(C)on2)nc2sc(C)c(C)c2c1=O`?
PG9 binder: 6.8; Rev-erbA mod: 26.9*; NR1D1 mod conf: 34.8*; RORg DNA counter: >40

Results for CCCCCCSc1cc(-c2nc3ccc(Cl)cn3c2NC2CCCCC2)ccc1OC ?
PG9 binder: 0.0; Rev-erbA mod: 10.7; NR2E3 ag-1: 1.0; NR2E3 ag-2: 24.8

How did CCC(=O)Nc1sc(C(=O)Nc2ccccc2OC)c(C)c1C(=O)OC do in these assays?
PG9 binder: 0.5; Rev-erbA mod: 42.2*; NR2E3 ag-1: 2.5; NR2E3 ag-2: -1.0; NR1D1 mod conf: 17.5

How did CC(C)CCn1c(SCC(=O)NC2CCS(=O)(=O)C2)nc2cc(Cl)ccc2c1=O (stereo not drawn) do in these assays?
PG9 binder: 5.4; Rev-erbA mod: 21.3*; NR2E3 ag-1: -5.8; NR2E3 ag-2: 0.3; NR1D1 mod conf: 21.2*

Results for CCOc1ccc(Nc2ccc([N+](=O)[O-])c3nonc23)cc1 ?
PG9 binder: -14.4; Rev-erbA mod: 6.3; NR2E3 ag-1: -8.9; NR2E3 ag-2: -84.1

How did COc1cccc(-c2cc(C(C)=O)c3n(c2=O)CCC3)c1OC do in these assays?
Rev-erbA mod: -0.9

How did CCOc1ccc(Nc2nc3ccccc3n3nnnc23)cc1 do in these assays?
PG9 binder: 2.5; Rev-erbA mod: -2.6; NR2E3 ag-1: 3.5; NR2E3 ag-2: -93.5

How did CC(C)c1cc(Br)ccc1OCCN1C(=O)NC(C)(C)C1=O do in these assays?
PG9 binder: -0.9; Rev-erbA mod: 13.8*; NR2E3 ag-1: -2.2; NR2E3 ag-2: -8.4; NR1D1 mod conf: 1.1

Results for Nc1ccc2nc3c(=O)n(C4CCCCC4)c(=O)[nH]c3nc2c1 ?
PG9 binder: -4.6; Rev-erbA mod: 76.6*; NR2E3 ag-1: -6.9; NR2E3 ag-2: -58.2; NR1D1 mod conf: 82.7*; RORg DNA counter: >40

What do the screens show for `CCCNC(=O)/C(C#N)=C1\N=C(NC(=O)c2cccs2)c2ccccc21`?
PG9 binder: -1.9; Rev-erbA mod: 30.2*; NR2E3 ag-1: 0.0; NR2E3 ag-2: -31.1; NR1D1 mod conf: 21.5*

How did Cc1cc2c(s1)c1cnn(Cc3cc(F)c(F)cc3F)c(=O)c1n2C do in these assays?
Rev-erbA mod: 25.6*; NR1D1 mod conf: 9.9

What do the screens show for `OC(c1ccccc1)(c1ccccc1)C1CCN(CCCOc2ccc(-c3ccc(F)cc3F)cc2)CC1`?
PG9 binder: 3.5; Rev-erbA mod: -4.8

Results for Cc1ccc2nc(-c3ccc(NC(=O)CN4CCN(c5ccccn5)CC4)cc3)sc2c1 ?
PG9 binder: 0.3; Rev-erbA mod: 20.7*; NR2E3 ag-1: -1.8; NR2E3 ag-2: -112.1; NR1D1 mod conf: 13.1

What do the screens show for `N#Cc1c(-c2ccccc2)cc(C2CC2)nc1SCC(=O)c1cccs1`?
PG9 binder: 0.0; Rev-erbA mod: 19.0*; NR2E3 ag-2: -11.8; NR1D1 mod conf: 29.5*

Results for COC(=O)C1CN(Cc2cn(CCC3OCCO3)nn2)CCS(=O)(=O)N1Cc1ccccc1 (stereo not drawn) ?
Rev-erbA mod: -2.3

Results for Clc1ccccc1NN(Cc1ccncc1)c1ccccc1Cl ?
PG9 binder: -0.5; Rev-erbA mod: 17.8*; NR2E3 ag-2: -5.7; NR1D1 mod conf: 10.2

What do the screens show for `Cc1cc(SCCC(=O)O)nc2ccccc12`?
PG9 binder: 5.2; Rev-erbA mod: -1.8; NR2E3 ag-1: 3.3; NR2E3 ag-2: 5.3

What do the screens show for `C=CCn1c(SCC(=O)Nc2cc(C)on2)nc2sc(C)c(C)c2c1=O`?
PG9 binder: -0.8; Rev-erbA mod: 53.7*; NR2E3 ag-1: -3.4; NR2E3 ag-2: 0.8; NR1D1 mod conf: 53.5*; RORg DNA counter: >40

What do the screens show for `Cc1ccc2[nH]cc(S(=O)(=O)c3ccc(C)c(C)c3)c(=O)c2c1`?
PG9 binder: -2.3; Rev-erbA mod: 56.2*; NR2E3 ag-1: -4.0; NR2E3 ag-2: 11.6; NR1D1 mod conf: 33.2*; RORg DNA counter: >40

What do the screens show for `CCCOc1cc(N(CC)CC)ccc1/C=C(/C#N)c1nc2ccc(C)cc2[nH]1`?
PG9 binder: -0.7; Rev-erbA mod: 31.8*; NR2E3 ag-1: -6.1; NR2E3 ag-2: -16.4; NR1D1 mod conf: 40.8*

Results for CN(Cc1ccccc1)C(=O)c1ccc(NC(=O)Cc2ccc(NC(=O)C3CCN(C(=O)c4ccccc4)CC3)cc2)cc1 ?
PG9 binder: -1.4; Rev-erbA mod: -6.5; NR2E3 ag-2: -9.1

Results for CCOc1ccccc1NC(=O)CSC1=C(C#N)C(c2ccco2)C(C(=O)Nc2nc3ccccc3s2)=C(C)N1 (stereo not drawn) ?
PG9 binder: 1.1; Rev-erbA mod: 66.1*; NR2E3 ag-1: 1.1; NR2E3 ag-2: -26.2; NR1D1 mod conf: 54.3*; RORg DNA counter: >40

How did COc1ccc2nc(SCC(=O)N3CCCCC3)c(C#N)cc2c1 do in these assays?
PG9 binder: -1.1; Rev-erbA mod: -3.0; NR2E3 ag-1: 1.6; NR2E3 ag-2: 11.2

What do the screens show for `CC(C)CCn1c(SCC(=O)NC2CC2)nc2cc(Cl)ccc2c1=O`?
PG9 binder: -0.4; Rev-erbA mod: 20.4*; NR2E3 ag-1: 0.4; NR2E3 ag-2: 28.3; NR1D1 mod conf: 10.7

Results for COc1cccc(C(C)(O)c2nc(-c3ccc(OC)c(OC)c3)cs2)c1 (stereo not drawn) ?
PG9 binder: 0.2; Rev-erbA mod: -7.0; NR2E3 ag-2: -5.2

Results for CCCSc1nc(N)c(C#N)c(-c2ccc(C)cc2)c1C#N ?
PG9 binder: 7.2; Rev-erbA mod: 66.4*; NR2E3 ag-1: 7.3; NR2E3 ag-2: 2.6; NR1D1 mod conf: 32.5*

What do the screens show for `Cc1cc2nc(-c3cccc(Cl)c3)c(CC(C)(C)C)n2c(C)c1Br`?
PG9 binder: 1.0; Rev-erbA mod: 15.0*; NR2E3 ag-2: -11.5; NR1D1 mod conf: 8.9

What do the screens show for `CCc1nnc(NC(=O)CSc2nc3cc(OC)ccc3cc2C)s1`?
PG9 binder: -0.1; Rev-erbA mod: 164.8*; NR2E3 ag-1: 0.8; NR2E3 ag-2: -2.3; NR1D1 mod conf: 12.4

What do the screens show for `COc1ccc(/C(C)=N/N=C(N)N)c(O)c1`?
PG9 binder: -0.1; Rev-erbA mod: 3.2; NR2E3 ag-1: -0.7; NR2E3 ag-2: -8.8

Results for O=C(CCCCCn1c(=S)[nH]c2cc3c(cc2c1=O)OCO3)N1CCN(Cc2ccccc2)CC1 ?
PG9 binder: 4.2; Rev-erbA mod: 16.8; NR2E3 ag-1: 1.7; NR2E3 ag-2: -0.1
